Assay results from paper PMC3953455 (Molecular pharmaceutics, 2013).

Tests used:
human UGT1A1 [1] = target: T1, human UGT1A1 (Homo sapiens, UniProt P22309); experiment: Mutual glucuronidation inhibition; type: biochemical; details: for Ki: mixed-type inhibition; for type of inhibition of UGT1A1-mediated glucuronidation: best fit by R2 and AIC, Lineweaver-Burk plots; for decrease of apparent Vmax of glucuronidation versus control: substrate glucuronidation in presence of increasing 3,7,4′THF, up to 5 μM; for Vmax: n=3
T1 sequence (P22309 26-533): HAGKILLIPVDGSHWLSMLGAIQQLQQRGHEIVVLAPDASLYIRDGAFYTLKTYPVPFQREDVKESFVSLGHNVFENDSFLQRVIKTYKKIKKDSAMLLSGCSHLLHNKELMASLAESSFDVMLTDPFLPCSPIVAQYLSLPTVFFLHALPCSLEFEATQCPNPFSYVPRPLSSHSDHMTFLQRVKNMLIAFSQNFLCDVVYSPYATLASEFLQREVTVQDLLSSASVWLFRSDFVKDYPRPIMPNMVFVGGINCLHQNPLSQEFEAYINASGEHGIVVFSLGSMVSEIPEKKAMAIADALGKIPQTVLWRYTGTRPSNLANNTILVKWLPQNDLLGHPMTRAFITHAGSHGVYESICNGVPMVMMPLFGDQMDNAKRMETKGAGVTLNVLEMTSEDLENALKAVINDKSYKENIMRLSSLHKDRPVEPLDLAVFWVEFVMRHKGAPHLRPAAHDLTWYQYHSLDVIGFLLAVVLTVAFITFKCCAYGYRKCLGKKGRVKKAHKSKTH

human UGT1A1 [2] = target: T1, human UGT1A1; experiment: Glucuronidation kinetics with expressed human UGT1A1 Supersomes; type: in vitro ADME
How it was run: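 Recombinant human UGT1A1 Supersomes (26.5~53.0 µg protein/mL final) with MgCl2 0.88 mM, saccharolactone 4.4 mM, alamethicin 0.022 mg/mL and UDPGA 3.5 mM (added last) in 50 mM potassium phosphate, pH 7.4. Test compound at 0–10 µM final. Incubated 37°C for 15~120 min, then stopped with acetonitrile/acetic acid. Glucuronide quantified by UPLC in triplicate. Rates were fitted to Michaelis-Menten, substrate-inhibition or Hill equations with 1/y weighting.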

[3] = Ki (inhibition of 3,7,4′THF-3-O-G formation), substrate 3,7,4′THF, 3-O-glucuronidation
[4] = Ki (inhibition of 3,7,4′THF-7-O-G formation), substrate 3,7,4′THF, 7-O-glucuronidation
[5] = glucuronide formation in presence of 3,7,4′THF 0.313 μM
[6] = glucuronide formation in presence of 3,7,4′THF 0.625 μM
[7] = glucuronide formation in presence of 3,7,4′THF 1.25 μM
[8] = glucuronide formation in presence of 3,7,4′THF 5 μM
[9] = glucuronide formation, 3,7,4′THF 0 μM (absence of inhibitor)

Vmax (human UGT1A1 [1]; [5]) [nmol/mg/min] | Vmax (human UGT1A1 [1]; [6]) [nmol/mg/min] | Vmax (human UGT1A1 [1]; [7]) [nmol/mg/min] | Vmax (human UGT1A1 [1]; [8]) [nmol/mg/min] | Vmax (human UGT1A1 [1]; [9]) [nmol/mg/min] | SMILES | Ki (human UGT1A1 [1]; [3]) [µM] | Ki (human UGT1A1 [1]; [4]) [µM] | type of inhibition of UGT1A1-mediated glucuronidation (human UGT1A1 [1]) | decrease of apparent Vmax of glucuronidation versus control (human UGT1A1 [1]) [times] | also measured
– | – | – | – | – | O=c1cc(-c2ccc(O)cc2)oc2ccccc12 [4′HF, 4′-hydroxyflavone] | 3.66 ± 0.77 | 6.22 ± 1.74 | mixed-type inhibitors | ≤ 5.0 | –
1.27 ± 0.03 | 1.16 ± 0.03 | 0.99 ± 0.07 | 0.59 ± 0.07 | 1.40 ± 0.05 | O=C(O)[C@H]1O[C@@H](Oc2ccc3c(=O)cc(-c4ccccc4)oc3c2)[C@H](O)[C@@H](O)[C@@H]1O [7HF-O-G, 7HF-O-glucuronide] | – | – | – | – | –
1.63 ± 0.07 | 1.67 ± 0.03 | 2.05 ± 0.13 | 0.44 ± 0.16 | 2.00 ± 0.05 | O=C(O)[C@H]1O[C@@H](Oc2c(-c3ccccc3)oc3ccccc3c2=O)[C@H](O)[C@@H](O)[C@@H]1O [3HF-O-G, 3HF-O-glucuronide] | – | – | – | – | –
0.63 ± 0.02 | 0.61 ± 0.02 | 0.58 ± 0.01 | 0.14 ± 0.01 | 0.68 ± 0.02 | O=C(O)[C@H]1O[C@@H](Oc2ccc(-c3cc(=O)c4ccccc4o3)cc2)[C@H](O)[C@@H](O)[C@@H]1O [4′HF-O-G, 4′HF-O-glucuronide] | – | – | – | – | –
– | – | – | – | – | O=c1cc(-c2ccccc2)oc2cc(O)ccc12 [7HF, 7-hydroxyflavone] | 1.77 ± 0.72 | 4.33 ± 1.6 | mixed-type inhibitors | ≤ 2.4 | –
– | – | – | – | – | O=c1c(O)c(-c2ccccc2)oc2ccccc12 [3HF, 3-Hydroxyflavone] | 4.14 ± 1.24 | 9.04 ± 2.72 | mixed-type inhibitors | ≤ 4.6 | –
– | – | – | – | – | O=c1c(O)c(-c2ccc(O)cc2)oc2cc(O)ccc12 [3,7,4′THF, 3,7,4′-trihydroxyflavone] | – | – | mixed-type inhibition | – | Ki of substrate inhibition (human UGT1A1 [2]; substrate inhibition pattern of 3,7,4′THF in the absence of three MHFs): approximately 1 μM; Ki (human UGT1A1 [1]; Ki (inhibition of glucuronidation of 3HF), substrate 3HF): 0.51 ± 0.15 µM; Ki (human UGT1A1 [1]; Ki (inhibition of glucuronidation of 7HF), substrate 7HF): 1.29 ± 0.33 µM
– | – | – | – | – | O=C(O)[C@H]1O[C@@H](Oc2ccc(-c3oc4cc(O)ccc4c(=O)c3O)cc2)[C@H](O)[C@@H](O)[C@@H]1O [3,7,4′THF-4′-O-G, 3,7,4′THF-4′-O-glucuronide] | – | – | – | – | detection of glucuronide in UGT1A1 reaction mixtures (human UGT1A1 [2]; 3,7,4′THF incubated with human UGT1A1): not detected
